The results in this text go back to ChEMBL document CHEMBL3102752, “Identification of novel drug scaffolds for inhibition of SARS-CoV 3-Chymotrypsin-like protease using virtual and high-throughput screenings” (Bioorg Med Chem, 2014).

The structures appear in SMILES notation. Counter-ions that a name gives are not always drawn. Active and inactive are the calls of the source. The rule behind the calls is not given here. Where only a bound is given, the exact number is not on record here.

The target in assay [1] is Replicase polyprotein 1ab (Severe acute respiratory syndrome-related coronavirus) (UniProt P0C6X7). Put plainly: Inhibition of SARS coronavirus 3C-like protease using 5-FAM-TSATLQSGFRK(QXL520)-NH2 as substrate at 100 uM preincubated for 5 mins followed by substrate addition measured after 6 mins by FRET assay in presence of GSH relative to control.
The target is the same in assay [2]. Put plainly: Inhibition of SARS coronavirus 3C-like protease using 5-FAM-TSATLQSGFRK(QXL520)-NH2 as substrate at 100 uM preincubated for 5 mins followed by substrate addition measured after 6 mins by FRET assay relative to control.
Assay [3] concerns the target T1, Replicase polyprotein 1ab (Severe acute respiratory syndrome-related coronavirus, UniProt P0C6X7). Put plainly: Inhibition of SARS coronavirus 3C-like protease using 5-FAM-TSATLQSGFRK(QXL520)-NH2 as substrate preincubated for 5 mins followed by substrate addition measured after 6 mins by FRET assay in presence of GSH. The method, boiled down:
(§1)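 Enzyme preincubated 5 min with compound (0–200 μM, 2-fold series), then 15 μM FAM/QXL substrate added. Continuous fluorescence read for 6 min, in triplicate. IC50 from Hill fit over two to four independent assays.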

Assay [4] addresses T1, Replicase polyprotein 1ab. Put plainly: Inhibition of SARS coronavirus 3C-like protease using 5-FAM-TSATLQSGFRK(QXL520)-NH2 as substrate preincubated for 5 mins followed by substrate addition measured after 6 mins by FRET assay. The method, boiled down: as §1
A short description of assay [5]: Inhibition of SARS coronavirus PL-protease. Set-up: species or system Severe acute respiratory syndrome-related coronavirus.
The target of assay [6] is Replicase polyprotein 1ab (Severe acute respiratory syndrome-related coronavirus) (UniProt P0C6X7). Put plainly: Reversible inhibition of SARS coronavirus 3C-like protease using 5-FAM-TSATLQSGFRK(QXL520)-NH2 as substrate assessed as recovery rate at 20 x IC50 preincubated for 1 hr followed by compound washout by FRET assay in presence of GSH. Set-up: scale not given: the % may be the effect or the level left. The method in brief: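 No-compound enzyme served as control. Samples desalted to remove compound; activity measured before and after buffer exchange by the IC50 assay.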

The target is the same in assay [7]. Put plainly: Binding affinity to SARS coronavirus 3C-like protease using 5-FAM-TSATLQSGFRK(QXL520)-NH2 as substrate up to 200 uM by SPR analysis. The method, boiled down:
(§2)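 Untagged native 3CLpro amine-coupled to CM5 chip (in 10 mM sodium acetate pH 5.0). Ethanolamine-blocked channel as reference. Running buffer HBS-P pH 7.4, 20 °C.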
(In general: In SPR one partner is held on a chip, and binding of the other changes the refractive index at the surface.)

Assay [8] has the same target. Put plainly: Binding affinity to SARS coronavirus 3C-like protease using 5-FAM-TSATLQSGFRK(QXL520)-NH2 as substrate up to 90 uM by SPR analysis. The method in brief:
as §2

Assay [9] addresses T1, Replicase polyprotein 1ab. The experiment in a line: Competitive inhibition of SARS coronavirus 3C-like protease using 5-FAM-TSATLQSGFRK(QXL520)-NH2 as substrate by Dixon plot analysis. The method in brief: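 Best-fit inhibition model chosen by fitting competitive, non-competitive, uncompetitive or mixed equations to give Ki. Dixon plot; three independent assays.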
The target of assay [10] is Ubiquitin carboxyl-terminal hydrolase isozyme L1 (Homo sapiens) (UniProt P09936). Put plainly: Inhibition of human UCH-L1. The method in brief: (§3)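 IC50 determined in triplicate with 32 positive and 32 negative controls per plate. Data fitted to a three-parameter Hill equation.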
Ubiquitin carboxyl-terminal hydrolase isozyme L1 (Homo sapiens), sequence (P09936 whole entry, looked up): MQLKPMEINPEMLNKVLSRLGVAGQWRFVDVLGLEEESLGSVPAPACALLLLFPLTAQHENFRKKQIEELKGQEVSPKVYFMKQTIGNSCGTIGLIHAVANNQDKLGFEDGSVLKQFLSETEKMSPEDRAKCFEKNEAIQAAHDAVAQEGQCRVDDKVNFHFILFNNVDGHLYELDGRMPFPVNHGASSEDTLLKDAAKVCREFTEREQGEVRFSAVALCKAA
In assay [11] the test system is Hepacivirus hominis. The experiment in a line: Inhibition of Hepatitis C virus NS3/4A protease. The method in brief:
as §3

Assay [12] has as its target T2, Dihydroorotase (Bacillus anthracis) (UniProt Q81WF0).
T2 sequence (whole entry): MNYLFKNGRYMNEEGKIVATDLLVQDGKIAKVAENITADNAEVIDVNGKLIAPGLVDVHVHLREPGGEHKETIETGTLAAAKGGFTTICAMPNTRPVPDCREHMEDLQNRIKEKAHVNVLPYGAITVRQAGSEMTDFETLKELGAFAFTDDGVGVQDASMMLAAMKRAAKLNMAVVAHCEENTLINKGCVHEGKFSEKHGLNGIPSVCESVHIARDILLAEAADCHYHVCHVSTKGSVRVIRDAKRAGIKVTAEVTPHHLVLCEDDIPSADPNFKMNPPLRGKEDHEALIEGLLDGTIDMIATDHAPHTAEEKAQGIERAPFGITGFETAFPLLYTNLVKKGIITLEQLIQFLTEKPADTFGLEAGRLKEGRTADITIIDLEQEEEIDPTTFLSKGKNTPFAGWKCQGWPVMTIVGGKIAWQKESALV
Put plainly: Inhibition of Bacillus anthracis dihydroorotase. The method in brief:
as §3

Assay [13] relates to Streptococcus pneumoniae. Put plainly: Inhibition of Streptococcus pneumoniae PurC. The method, boiled down:
as §3

The target of assay [14] is T1, Replicase polyprotein 1ab. The experiment in a line: Inhibition of SARS coronavirus 3C-like protease using 5-FAM-TSATLQSGFRK(QXL520)-NH2 as substrate.
For assay [15], the target named is Replicase polyprotein 1ab (Severe acute respiratory syndrome-related coronavirus) (UniProt P0C6X7). The experiment in a line: Binding affinity to SARS coronavirus 3C-like protease using 5-FAM-TSATLQSGFRK(QXL520)-NH2 as substrate by SPR analysis.

One may read the IC50 as the concentration that gives 50% inhibition. Consider `COCCOCCn1c(CCCO)nc2ccccc21`, for which the inhibition entry in assay [1] and in assay [2] was “inactive” each time. Moreover, the IC50 in assay [3] came to 186 µM; in [4] it was 25.6 µM.

Turning to `S=C(NCc1cccnc1)SCc1cc(Cl)sc1Cl`, the figures for the IC50 in assay [5], in [3] and in assay [4] were over 200 µM, 9.2 µM and 0.16 µM, respectively. Further, the Activity in assay [6] is over 50%.

With `COc1ccc(C(=O)Cn2c(NCCO)nc3ccccc32)cc1`, the Activity in assay [6] came out at 14.3%. Further, the inhibition entry in [1] and in assay [2] was “inactive” in each case. The results for the half-maximal inhibitory concentration (IC50) in assay [3] and in [4] were 40.9 µM and 28.8 µM, respectively.

Consider `C(=C\c1ccccc1)/C[N+]1(C/C=C/c2ccccc2)CCN(C(c2ccccc2)c2ccccc2)CC1`, for which the figures for the IC50 in assay [5], in assay [3] and in assay [4] were over 200 µM, 28.3 µM and 29.8 µM, respectively. Moreover, the outcome in assay [7] was Active.

With `COc1ccc(N(CC(=O)NCc2ccco2)S(C)(=O)=O)cc1`, in assay [8], the result was inactive. Besides, the inhibition entry in [1] and in assay [2] was “inactive” each time. The values for the IC50 in assay [3] and in [4] were 61.9 µM and 16.1 µM, respectively.

Broadly, the Ki is the dissociation constant of the complex between target and ligand, obtained from inhibition or displacement. For the compound `Cn1cnc2cc(NC(=O)c3ccc(Cl)cc3)ccc21`, the IC50 is over 200 µM in [5], 30.9 µM in assay [3], 27.6 µM in assay [4] and 18.2 µM in assay [14]. The Ki in [9] stood at 27.5 µM. In assay [6], the Activity was over 50%. In addition, the inhibition entry in [10], in assay [11], in [12] and in [13] was “inactive” in each case.

In the case of `COc1ccccc1CNC(=O)[C@H](C)NS(=O)(=O)c1ccccc1`, the inhibition entry in [1] and in assay [2] was “inactive” in each case.

Take `O=C(c1cncc(Br)c1)N1CCN(Cc2ccsc2)CC1`: the figures for the 50% inhibitory concentration (IC50) in assay [5], in [3] and in [4] were 105 µM, 24.5 µM and 10.8 µM, respectively. Besides, the result in [15] was inactive.

Take `CCOc1ccc(S(=O)(=O)NCc2ccc3c(c2)OCO3)cc1C`: the IC50 in assay [5] is over 200 µM; in [3], 76.7 µM; in assay [4] it was over 200 µM. Besides, in [6], the Activity was over 50%. The inhibition result in [1] and in assay [2] was “inactive” in each case.

Take `Nc1ccc(F)c(S(=O)(=O)Nc2cccc(C(F)(F)F)c2)c1`: the inhibition entry in [1] and in assay [2] was “inactive” in each case. For the same compound, the IC50 in assay [3] was over 200 µM; in [4], 29.8 µM.

Consider `CN(CC(=O)NC1CCCC1)S(=O)(=O)c1cccc(Cl)c1`, for which the IC50 is over 200 µM in [3] and 0.94 µM in [4].

`OCCCc1nc2ccccc2n1CCOc1ccccc1`: in [15], the result was inactive. Besides, the inhibition result in assay [1] and in assay [2] was “inactive” in each case. Besides, the IC50 was 74.5 µM in assay [3] and over 200 µM in assay [4].

For the compound `CCCCC(CC)CNC(=N)NC(=N)NCCCCCCNC(=N)NC(=N)NCC(CC)CCCC` (stereo not given) [ALEXIDINE DIHYDROCHLORIDE], the IC50 was over 200 µM in [5], 17.8 µM in assay [3], 24.5 µM in [4] and 25.1 µM in [14]. For the same compound, the result in assay [15] was inactive.
